High-throughput results from PubChem.
Ba/F3 V617F tox = lowers viability of Ba/F3 cells expressing EpoR and JAK2V617F | ATP luminescence | inhibition, % at 5.6 µM | 220,000 compounds, 1.1% hits;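 active = inhibition above the campaign mean plus 3 SD over all tested compounds, cut at about 24% in these data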;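 note: cytokine-independent growth of Ba/F3 cells driven by EpoR plus mutant JAK2; 0% = DMSO-treated cells and 100% = JAK inhibitor I control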
BaF3 tox = parental Ba/F3 viability inhibition as JAK2V617F counter-screen. inhibition, % at 5.6 µM. AID 1486. 220,000 compounds, 1.1% hits. CellTiter-Glo ATP luminescence;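 active = inhibition above a per-campaign cutoff, the mean inhibition of all tested compounds plus 3 SD, cut at about 27% in these data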;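 note: 0% = DMSO wells and 100% = JAK Inhibitor I control wells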
APP transl inh = APP translation inhibition. SH-SY5Y APP 5'UTR-luciferase reporter, luminescence. 190,000 compounds, 0.82% hits. inhibition, % at 2 µM;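 active = inhibition above a set limit, derived from the sample mean plus 3 SD, cut at about 45% in these data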
MT stabilize HCS = microtubule stabilization, imaging screen; HeLa tubulin immunostaining HCS, 24 h; share of cells brighter than vehicle mean+2SD; % tubulin-high responders, % at 10 µM; 200,000 compounds, 0.83% hits; AID 2205;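 active = plate Z-score above 3 for both tubulin-high and condensed-nucleus cell shares, with cell loss under 80%, at 10 µM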;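 note: anti alpha tubulin signal scored within the nucleus-defined area of each cell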
L major viab = Leishmania major promastigote growth inhibition. Leishmania major promastigotes, resazurin fluorescence viability. inhibition, % at 10 µM. 200,000 compounds, 9% hits. AID 1063; in the data active = inhibition above about 50%;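 note: promastigotes grown with compound for 44 hours at 28 °C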
bCat nuc transl = alters nuclear translocation of beta-catenin in HeLa cells | immunofluorescence imaging | nuclear translocation activity, % at 5 µM | AID 1665 | 190,000 compounds, 0.3% hits;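 active = nuclear translocation activity above 50% at 5 µM, with a well cell count of 50 or more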;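 note: per-cell ratio of nuclear to cytoplasmic median beta-catenin stain intensity; plate controls were DMSO negative control for no effect and GSK-3 inhibitor IX positive control for full effect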
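assay system = human HeLa cells, endogenous beta-catenin | times = compound treatment 24 h, 37°C, 5% CO2 | detection = Anti-beta-catenin immunofluorescence on PFA-fixed, Triton-permeabilized cells, DAPI nuclei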
* hit, by the source's call; nt = no result shown. Compounds with a hit are over-represented: about 9.6% of the library has one in this group of screens.

SMILES | Ba/F3 V617F tox | BaF3 tox | APP transl inh | MT stabilize HCS | L major viab | bCat nuc transl
O=C(c1cc2ccccc2oc1=O)N1CCN(Cc2ccc3c(c2)OCO3)CC1 | -4.9 | -1.3 | -11.9 | 6.0 | 9.8 | nt
Cn1c2c(c(=O)[nH]c1=O)C(c1cccc(O)c1)C1=C(N2)c2ccccc2C1=O (centres undefined) | 35.4* | 15.7 | 27.9 | 19.9* | 2.9 | 3.2
COC(=O)c1cc(C(=O)OC)cc(-n2c(C)cc(C(=O)CC#N)c2C)c1 | 2.1 | 1.7 | -5.4 | 4.5 | 95.4* | -1.2
O=C(Cc1nc2ccccc2[nH]1)c1ccc(Br)cc1 | 3.0 | 2.7 | -5.8 | 9.0 | 96.3* | -1.3
O=[N+]([O-])c1cc(CN2CCN(c3cccc(C(F)(F)F)c3)CC2)c2cccnc2c1O | -2.1 | 7.9 | 65.2* | 2.6 | 99.0* | -0.3
Cn1c(-c2ccccc2[N+](=O)[O-])[n+](C)c2ccccc21 | 57.4* | 57.9* | nt | nt | nt | -0.6
Cc1cc(C(=O)N/N=C/c2ccc([N+](=O)[O-])cc2)c2ccccc2n1 | 13.3 | 4.2 | nt | nt | nt | 8.1
CCCCc1nc2ccccc2c(=O)n1NC(=O)c1c(O)c2ccccc2n(C)c1=O | -0.6 | 1.5 | -26.2 | 3.3 | 73.1* | 1.3
Cc1ccnc(Nc2nc(-c3c(C)nc4sccn34)cs2)c1 | 5.6 | 8.8 | -72.7 | 20.7 | 32.3 | 2.4
O=C(CCl)c1ccc2c(c1)CCN2C(=O)C1CCCCC1 | 0.0 | 5.5 | 14.7 | 2.0 | 100.4* | -1.9
O=C(Cn1c(=O)n(Cc2ccco2)c(=O)c2c3c(sc21)CCCCC3)c1ccccc1 | -0.4 | 5.4 | -6.6 | 2.2 | 13.1 | nt
Cc1ccccc1NC(=O)C(C)O/N=C/c1cccc([N+](=O)[O-])c1 (centres undefined) | 0.5 | 5.2 | 10.5 | 3.1 | 66.1* | nt
CCc1nc2sc3c(c2c(=O)n1NC(=O)CCl)CCCC3 | -2.5 | 1.0 | 16.5 | 3.2 | -2.2 | 1.2
O=C1C(Cl)=C(NCCCN2CCOCC2)C(=O)N1CCc1ccccc1 | 5.1 | 3.7 | 50.7* | 2.7 | 96.7* | nt
COc1ccc(C(=O)/C=C/c2cc(OC)c(O)c(OC)c2)c(F)c1 | 2.2 | 9.5 | 0.8 | 5.5 | 89.8* | 18.5
C[C@@H]1CN(C2CCN(Cc3nc(CC4CC4)no3)CC2)C[C@H](C)O1 | 3.1 | 2.2 | -20.1 | 2.6 | 85.5* | 1.4
O=C(CN1CCN(CCO)CC1)Nc1ccccc1 | -3.1 | 1.1 | 0.7 | 4.0 | -9.0 | -1.4
Cc1c(Cl)cccc1NC(=O)CC1Sc2ccccc2NC1=O (centres undefined) | -1.5 | -0.4 | nt | nt | nt | 1.7
CCN(CC)CCCN=Cc1c(O)n(Cc2ccccc2)c(=O)c2ccccc12 | -1.8 | 3.1 | -27.0 | 3.0 | 99.2* | 0.1
CN(CC(=O)Nc1ccc(Cl)cc1)CC(=O)Nc1ccc(C(N)=O)cc1 | 5.8 | 7.9 | -3.5 | 2.7 | 0.5 | -0.7
COc1cc(NC(=O)c2ccccc2)c(OC)cc1NC(C)=O | -2.0 | 5.1 | 5.8 | 1.9 | 3.3 | -0.5
O=C(NCCC1=CCCCC1)C(=O)NCC1OCCCN1S(=O)(=O)c1ccccc1 (centres undefined) | 0.6 | 6.8 | 0.2 | 1.6 | 95.7* | 0.1
Cc1cccc(NS(=O)(=O)c2cc(C(=O)N3CCc4ccccc4C3)ccc2Cl)c1C | 7.7 | 13.1 | 9.3 | 3.0 | 97.0* | 3.2
Cc1ccc(-c2cc3c(N=O)c4ccccc4c-3n[nH]2)cc1 | 7.2 | 5.9 | -5.9 | 3.4 | 40.5 | -3.3
O=C(COc1ccc(/C=N/NC(=O)C(=O)N2CCCCCC2)cc1)Nc1ccccc1Cl | 1.5 | 8.5 | 3.2 | 4.6 | -3.2 | nt
SMILES | Ba/F3 V617F tox | BaF3 tox | APP transl inh | MT stabilize HCS | L major viab | bCat nuc transl
CCOc1ccccc1N(CC(=O)NC(C)(C)C)C(=O)Cn1nnc(-c2ccc(C)o2)n1 | -0.9 | 4.5 | -3.3 | 1.9 | 60.0* | -2.2
Cc1cc(C(=O)NCCC(C)C)c2ccccc2n1 | -3.1 | 0.8 | nt | nt | nt | -0.8
CCNC(=S)N(Cc1cc2cccc(C)c2[nH]c1=O)C1CCCC1 | 0.1 | 1.1 | 10.5 | 2.2 | 96.5* | -1.5
COc1cc(OC)nc(NC2OC(=O)c3ccccc32)n1 (centres undefined) | 0.0 | 5.0 | -8.1 | 1.4 | -1.4 | -0.8
CN1CCN(Cc2cn[nH]c2-c2ccc(F)cc2F)[C@@H](c2ccccc2)C1 | 4.2 | 11.1 | -14.2 | 2.4 | 10.0 | -1.2
COc1ccc2c(c1)SCCC2=O | 1.9 | 6.2 | -1.5 | 2.2 | -8.3 | -2.6
